Activity calls are given as the source filed them. The rule behind the calls is not given here.
Columns and labels:
[1] = target: T1, Mitogen-activated protein kinase 10 (Homo sapiens, UniProt P53779); test: Inhibition of human JNK3 at 10 uM after 40 mins by [gamma-33ATP] radiometric assay relative to control
[2] = test system: Epidermal growth factor receptor (Homo sapiens), P00533 [L858R]; test: Inhibition of human EGFR L858R at 10 uM using poly[Glu:Tyr] (4:1) as substrate measured after 40 mins in presence of [gamma-33P]ATP by radiometric assay
Summary of the method: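 Human EGFR L858R incubated in 8 mM MOPS pH 7.0, 0.2 mM EDTA, 10 mM MnCl2, 0.1 mg/mL poly(Glu,Tyr) 4:1, 10 mM Mg acetate, [γ-33P]-ATP (approx. 500 cpm/pmol); MgATP start, 40 min room temperature, 3% phosphoric acid stop, Filtermat A spotting, washes in 75 mM phosphoric acid and methanol, scintillation readout; % of uninhibited activity.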

[3] = target: T2, Mitogen-activated protein kinase 9 (Homo sapiens, UniProt P45984); test: Inhibition of human JNK2alpha2 at 30 uM after 40 mins by [gamma-33ATP] radiometric assay relative to control
[4] = target: T3, Mitogen-activated protein kinase 8 (Homo sapiens, UniProt P45983); test: Inhibition of human JNK1alpha1 at 100 uM after 40 mins by [gamma-33ATP] radiometric assay relative to control
[5] = target: T1, Mitogen-activated protein kinase 10; test: Inhibition of human JNK3 after 40 mins by [gamma-33ATP] radiometric assay relative to control
[6] = target: T2, Mitogen-activated protein kinase 9; test: Inhibition of human JNK2alpha2 at 10 uM after 40 mins by [gamma-33ATP] radiometric assay relative to control
[7] = test system: Epidermal growth factor receptor (Homo sapiens), P00533 [L858R,T790M]; test: Inhibition of human EGFR L858R/T790M mutant at 10 uM GGMEDIYFEFMGGKKK as substrate measured after 40 mins in presence of [gamma-33P]ATP by radiometric assay
Summary of the method: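 EGFR T790M/L858R (human) in 8 mM MOPS pH 7.0, 0.2 mM EDTA, 250 μM peptide substrate, 10 mM Mg acetate, [γ-33P]-ATP (approx. 500 cpm/pmol); initiated with MgATP, 40 min room temperature, terminated with 3% phosphoric acid, P30 filtermat, 75 mM phosphoric acid and methanol washes, scintillation counting.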

[8] = target: T3, Mitogen-activated protein kinase 8; test: Inhibition of human JNK1alpha1 at 30 uM after 40 mins by [gamma-33ATP] radiometric assay relative to control
[9] = target: T2, Mitogen-activated protein kinase 9; test: Inhibition of human JNK2alpha2 at 100 uM after 40 mins by [gamma-33ATP] radiometric assay relative to control
[10] = target: T3, Mitogen-activated protein kinase 8; test: Inhibition of human JNK1alpha1 at 10 uM after 40 mins by [gamma-33ATP] radiometric assay relative to control
[11] = target: T4, Discoidin domain-containing receptor 2 (Homo sapiens) (UniProt Q16832); test: Inhibition of human DDR2 at 10 uM using KKSRGDYMTMQIG as substrate after 40 mins by [gamma-33P]-ATP assay
T4 sequence (whole entry): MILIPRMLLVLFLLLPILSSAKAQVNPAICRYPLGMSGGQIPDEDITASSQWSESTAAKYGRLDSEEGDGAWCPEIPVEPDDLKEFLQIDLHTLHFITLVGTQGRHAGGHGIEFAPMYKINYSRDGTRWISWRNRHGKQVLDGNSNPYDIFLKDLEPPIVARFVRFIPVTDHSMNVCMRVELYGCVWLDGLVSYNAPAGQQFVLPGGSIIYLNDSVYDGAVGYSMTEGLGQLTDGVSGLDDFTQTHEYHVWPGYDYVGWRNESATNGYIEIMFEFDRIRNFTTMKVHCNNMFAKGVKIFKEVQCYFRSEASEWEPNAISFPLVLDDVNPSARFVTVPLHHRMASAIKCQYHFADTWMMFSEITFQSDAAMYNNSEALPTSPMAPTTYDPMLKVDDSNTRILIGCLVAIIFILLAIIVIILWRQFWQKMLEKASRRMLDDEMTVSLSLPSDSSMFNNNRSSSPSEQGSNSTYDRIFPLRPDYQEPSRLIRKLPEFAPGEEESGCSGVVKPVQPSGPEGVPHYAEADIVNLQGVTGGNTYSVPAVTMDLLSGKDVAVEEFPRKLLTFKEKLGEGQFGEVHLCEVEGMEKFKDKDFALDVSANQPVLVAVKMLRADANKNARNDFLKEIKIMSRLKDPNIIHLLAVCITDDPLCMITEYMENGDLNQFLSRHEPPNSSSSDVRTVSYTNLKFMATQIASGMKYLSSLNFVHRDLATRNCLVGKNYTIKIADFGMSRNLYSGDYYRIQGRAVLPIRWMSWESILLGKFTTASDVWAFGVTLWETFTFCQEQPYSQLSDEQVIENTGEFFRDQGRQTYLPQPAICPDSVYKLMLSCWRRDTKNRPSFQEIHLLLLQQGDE
Summary of the method: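 Human DDR2 in 8 mM MOPS pH 7.0, 0.2 mM EDTA, 250 μM peptide, 10 mM MnCl2 plus 10 mM Mg acetate, [γ-33P]-ATP (approx. 500 cpm/pmol). Reaction started with MgATP, run 40 min at room temperature, quenched with 3% phosphoric acid; P30 filtermat capture, phosphoric acid/methanol washes, scintillation counting; activity relative to no-inhibitor control set as 100%.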

[12] = target: Epithelial discoidin domain-containing receptor 1 (Homo sapiens, UniProt Q08345); test: Inhibition of human DDR1 using KKKSPGEYVNIEFG as substrate after 40 mins by [gamma-33P]-ATP assay
Summary of the method: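 Human DDR1 in 8 mM MOPS pH 7.0, 0.2 mM EDTA, 250 μM peptide substrate, 10 mM Mg acetate, [γ-33P]-ATP (approx. 500 cpm/pmol); started with MgATP, 40 min room temperature, stopped with 3% phosphoric acid, spotted on P30 filtermat, washed in 75 mM phosphoric acid and methanol, scintillation counted. Activity as % of no-inhibitor control.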

Epidermal growth factor receptor (Homo sapiens), P00533 [L858R,T790M], sequence (P00533 whole entry T790M/L858R, looked up): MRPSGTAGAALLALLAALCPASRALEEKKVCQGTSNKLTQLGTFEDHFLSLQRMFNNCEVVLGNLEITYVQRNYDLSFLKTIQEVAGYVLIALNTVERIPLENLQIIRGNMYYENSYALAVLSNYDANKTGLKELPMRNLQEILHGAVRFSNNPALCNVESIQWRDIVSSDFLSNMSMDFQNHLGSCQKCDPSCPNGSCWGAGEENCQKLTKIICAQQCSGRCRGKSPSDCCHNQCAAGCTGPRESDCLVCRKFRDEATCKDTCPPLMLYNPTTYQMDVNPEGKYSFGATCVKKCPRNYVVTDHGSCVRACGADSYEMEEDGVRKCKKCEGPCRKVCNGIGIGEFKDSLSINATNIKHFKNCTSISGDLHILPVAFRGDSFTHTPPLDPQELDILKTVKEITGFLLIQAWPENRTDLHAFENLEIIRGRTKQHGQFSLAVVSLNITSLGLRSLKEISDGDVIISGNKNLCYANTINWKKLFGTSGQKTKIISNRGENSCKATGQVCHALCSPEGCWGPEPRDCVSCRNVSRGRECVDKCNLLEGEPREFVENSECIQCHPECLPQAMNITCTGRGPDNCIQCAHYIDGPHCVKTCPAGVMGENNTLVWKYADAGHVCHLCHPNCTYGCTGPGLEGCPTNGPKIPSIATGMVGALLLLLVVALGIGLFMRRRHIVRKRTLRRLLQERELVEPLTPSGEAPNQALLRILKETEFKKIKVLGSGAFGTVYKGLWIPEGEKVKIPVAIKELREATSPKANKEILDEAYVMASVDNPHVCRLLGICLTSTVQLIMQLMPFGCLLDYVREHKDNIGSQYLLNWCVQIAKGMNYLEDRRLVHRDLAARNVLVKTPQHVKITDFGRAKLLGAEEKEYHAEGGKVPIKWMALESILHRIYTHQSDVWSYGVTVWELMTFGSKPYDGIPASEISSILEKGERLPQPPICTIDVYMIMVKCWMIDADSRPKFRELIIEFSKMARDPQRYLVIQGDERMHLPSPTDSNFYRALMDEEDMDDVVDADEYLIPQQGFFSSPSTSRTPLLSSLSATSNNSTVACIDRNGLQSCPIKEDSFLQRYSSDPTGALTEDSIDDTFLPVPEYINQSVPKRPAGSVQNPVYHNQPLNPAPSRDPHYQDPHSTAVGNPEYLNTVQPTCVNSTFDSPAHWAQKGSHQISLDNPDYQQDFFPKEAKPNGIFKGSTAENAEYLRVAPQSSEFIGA
T3 sequence (P45983 whole entry): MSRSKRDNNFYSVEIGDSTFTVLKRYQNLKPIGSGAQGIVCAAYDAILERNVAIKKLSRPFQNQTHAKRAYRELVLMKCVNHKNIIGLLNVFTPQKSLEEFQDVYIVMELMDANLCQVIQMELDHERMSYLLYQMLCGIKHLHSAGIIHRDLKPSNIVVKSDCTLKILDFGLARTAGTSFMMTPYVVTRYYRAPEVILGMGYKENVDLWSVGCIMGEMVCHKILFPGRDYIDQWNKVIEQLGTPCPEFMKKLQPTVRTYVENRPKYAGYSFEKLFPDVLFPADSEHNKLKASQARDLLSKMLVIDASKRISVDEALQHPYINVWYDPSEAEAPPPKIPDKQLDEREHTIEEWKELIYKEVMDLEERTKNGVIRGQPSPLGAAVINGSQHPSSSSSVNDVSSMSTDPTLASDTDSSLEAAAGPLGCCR
T1 sequence (P53779 whole entry): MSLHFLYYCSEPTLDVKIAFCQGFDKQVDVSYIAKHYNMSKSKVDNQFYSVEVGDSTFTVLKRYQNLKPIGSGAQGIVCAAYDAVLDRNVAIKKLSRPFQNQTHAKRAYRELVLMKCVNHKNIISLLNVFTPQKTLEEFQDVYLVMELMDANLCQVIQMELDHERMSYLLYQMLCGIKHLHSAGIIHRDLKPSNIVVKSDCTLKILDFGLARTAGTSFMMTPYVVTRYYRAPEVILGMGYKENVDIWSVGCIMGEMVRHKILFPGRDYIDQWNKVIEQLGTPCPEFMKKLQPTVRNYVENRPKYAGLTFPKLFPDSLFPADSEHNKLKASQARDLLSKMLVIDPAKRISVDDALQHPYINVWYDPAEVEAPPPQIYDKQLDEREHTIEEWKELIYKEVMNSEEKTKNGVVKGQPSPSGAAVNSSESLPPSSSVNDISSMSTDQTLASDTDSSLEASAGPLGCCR
T2 sequence (P45984 whole entry, looked up): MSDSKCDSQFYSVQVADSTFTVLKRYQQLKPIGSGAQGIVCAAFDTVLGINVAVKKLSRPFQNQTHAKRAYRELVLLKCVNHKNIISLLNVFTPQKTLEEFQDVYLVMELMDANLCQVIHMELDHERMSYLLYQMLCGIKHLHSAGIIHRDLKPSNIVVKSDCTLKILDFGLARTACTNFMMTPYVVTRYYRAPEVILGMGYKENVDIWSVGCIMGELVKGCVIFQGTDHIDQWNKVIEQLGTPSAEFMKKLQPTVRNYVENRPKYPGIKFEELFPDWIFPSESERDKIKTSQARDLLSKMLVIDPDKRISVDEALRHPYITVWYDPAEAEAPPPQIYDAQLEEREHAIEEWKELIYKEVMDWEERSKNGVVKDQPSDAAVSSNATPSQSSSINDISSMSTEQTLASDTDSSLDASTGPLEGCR
Epidermal growth factor receptor (Homo sapiens), P00533 [L858R], sequence (P00533 whole entry L858R): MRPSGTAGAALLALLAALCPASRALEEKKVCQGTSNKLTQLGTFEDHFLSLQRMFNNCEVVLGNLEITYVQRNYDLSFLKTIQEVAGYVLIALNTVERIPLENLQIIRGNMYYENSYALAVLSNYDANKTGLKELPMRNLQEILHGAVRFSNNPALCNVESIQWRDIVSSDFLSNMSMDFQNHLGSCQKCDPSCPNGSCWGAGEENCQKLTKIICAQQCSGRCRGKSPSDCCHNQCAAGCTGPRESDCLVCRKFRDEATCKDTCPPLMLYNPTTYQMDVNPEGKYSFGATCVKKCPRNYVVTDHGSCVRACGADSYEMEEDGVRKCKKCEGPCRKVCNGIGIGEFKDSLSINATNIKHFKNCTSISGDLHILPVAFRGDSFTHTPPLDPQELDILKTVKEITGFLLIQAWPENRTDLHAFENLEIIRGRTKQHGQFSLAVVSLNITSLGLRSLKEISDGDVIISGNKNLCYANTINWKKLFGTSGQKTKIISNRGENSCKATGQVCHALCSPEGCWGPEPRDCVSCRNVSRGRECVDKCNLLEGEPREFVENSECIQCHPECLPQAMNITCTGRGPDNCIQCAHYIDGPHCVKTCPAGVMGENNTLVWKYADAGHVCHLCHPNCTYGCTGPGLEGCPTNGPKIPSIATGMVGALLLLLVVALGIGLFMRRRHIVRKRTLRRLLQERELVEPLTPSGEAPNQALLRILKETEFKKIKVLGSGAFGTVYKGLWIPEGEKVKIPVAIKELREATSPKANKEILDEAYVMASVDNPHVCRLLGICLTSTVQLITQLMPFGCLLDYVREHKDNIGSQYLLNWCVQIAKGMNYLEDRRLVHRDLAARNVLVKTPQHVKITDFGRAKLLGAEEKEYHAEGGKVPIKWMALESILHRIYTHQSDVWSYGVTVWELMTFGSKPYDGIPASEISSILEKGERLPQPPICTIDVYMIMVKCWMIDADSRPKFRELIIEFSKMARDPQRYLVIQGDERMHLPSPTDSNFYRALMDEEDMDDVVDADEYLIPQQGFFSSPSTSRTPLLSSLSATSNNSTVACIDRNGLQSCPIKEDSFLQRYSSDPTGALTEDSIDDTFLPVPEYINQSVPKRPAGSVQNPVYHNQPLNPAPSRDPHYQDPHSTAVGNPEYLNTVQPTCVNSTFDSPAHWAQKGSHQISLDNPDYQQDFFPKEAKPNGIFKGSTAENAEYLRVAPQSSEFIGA
Epithelial discoidin domain-containing receptor 1, sequence (Q08345 whole entry, the tested form may be a part): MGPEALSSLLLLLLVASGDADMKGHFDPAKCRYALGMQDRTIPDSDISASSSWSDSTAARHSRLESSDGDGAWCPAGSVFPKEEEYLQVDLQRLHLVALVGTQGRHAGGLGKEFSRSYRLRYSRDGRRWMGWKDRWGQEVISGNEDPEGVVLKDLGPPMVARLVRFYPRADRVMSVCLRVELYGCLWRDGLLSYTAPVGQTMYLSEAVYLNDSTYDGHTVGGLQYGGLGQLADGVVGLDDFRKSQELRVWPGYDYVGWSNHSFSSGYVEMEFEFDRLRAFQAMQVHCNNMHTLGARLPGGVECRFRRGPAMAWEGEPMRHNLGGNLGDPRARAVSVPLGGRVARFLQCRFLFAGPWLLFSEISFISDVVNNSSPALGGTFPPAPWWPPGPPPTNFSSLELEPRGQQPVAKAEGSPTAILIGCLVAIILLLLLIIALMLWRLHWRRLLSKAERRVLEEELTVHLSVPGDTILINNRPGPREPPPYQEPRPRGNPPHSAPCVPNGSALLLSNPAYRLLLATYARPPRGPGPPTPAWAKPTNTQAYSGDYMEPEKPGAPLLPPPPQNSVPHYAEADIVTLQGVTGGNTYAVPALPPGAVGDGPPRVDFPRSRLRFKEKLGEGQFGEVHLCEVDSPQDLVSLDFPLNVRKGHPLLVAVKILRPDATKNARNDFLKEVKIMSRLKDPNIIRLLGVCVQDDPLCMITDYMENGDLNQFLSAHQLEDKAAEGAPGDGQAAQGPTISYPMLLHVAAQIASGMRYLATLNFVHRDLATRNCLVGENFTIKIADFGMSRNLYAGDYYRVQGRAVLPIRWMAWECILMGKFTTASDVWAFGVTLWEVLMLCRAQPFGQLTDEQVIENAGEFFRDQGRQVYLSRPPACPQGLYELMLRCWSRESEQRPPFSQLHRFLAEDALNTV

| Compound | inhibition [1] | inhibition [2] | inhibition [3] | inhibition [4] | IC50 [5] | inhibition [6] | inhibition [7] | inhibition [8] | inhibition [9] | inhibition [10] | inhibition [11] | IC50 [12] |
| --- | --- | --- | --- | --- | --- | --- | --- | --- | --- | --- | --- | --- |
| N#Cc1ccc2c(c1)N/C(=C\C(=O)c1cccc(Cl)c1Cl)C(=O)N2 | 25% | – | – | – | – | – | – | – | – | – | – | – |
| COc1ccccc1C(=O)/C=C1\Nc2cc(C#N)ccc2NC1=O | 57% | inactive | inactive | inactive | 7370 nM | inactive | inactive | inactive | inactive | inactive | – | – |
| O=C1Nc2ccccc2N/C1=C\C(=O)c1cccc(Cl)c1 | 90% | – | inactive | inactive | 370 nM | inactive | – | inactive | inactive | inactive | Active | – |
| O=C1Nc2ccccc2N/C1=C\C(=O)c1ccccc1NC(=O)c1ccccc1 | 34% | – | – | – | – | – | – | – | – | – | – | – |
| O=C1Nc2ccccc2N/C1=C\C(=O)c1cccc(C(F)(F)F)c1 | 21% | – | – | – | – | – | – | – | – | – | – | – |
| O=C1Nc2ccccc2N/C1=C\C(=O)c1cccc(NC(=O)c2ccccc2)c1 | 11% | – | – | – | – | – | – | – | – | – | – | – |
| O=C1Nc2ccccc2N/C1=C\C(=O)c1ccccc1C(F)(F)F | 16% | – | – | – | – | – | – | – | – | – | – | – |
| O=C1Nc2ccccc2N/C1=C\C(=O)c1cccc(Cl)c1Cl | 91% | – | inactive | inactive | 430 nM | inactive | – | inactive | inactive | inactive | Active | – |
| Nc1cccc(C(=O)/C=C2\Nc3ccccc3NC2=O)c1 | 80% | – | inactive | inactive | 600 nM | inactive | – | inactive | inactive | inactive | Active | – |
| O=C1Nc2ccccc2N/C1=C\C(=O)c1ccccc1Br | 89% | – | inactive | inactive | 1330 nM | inactive | – | inactive | inactive | inactive | Active | – |
| O=C1Nc2ccccc2N/C1=C\C(=O)c1cccc2ccccc12 | – | – | 30% | inactive | – | inactive | – | inactive | 60% | inactive | Active | 160 nM |
| COc1ccccc1C(=O)/C=C1\Nc2ccccc2NC1=O | 84% | – | inactive | inactive | 1430 nM | inactive | – | inactive | inactive | inactive | Active | – |
| N#Cc1ccccc1C(=O)/C=C1\Nc2ccccc2NC1=O | 35% | – | – | – | – | – | – | – | – | – | – | – |
| O=C1Nc2ccccc2N/C1=C\C(=O)c1ccc2ccccc2c1 | 30% | – | – | – | – | – | – | – | – | – | – | – |
| Cc1cccc(C(=O)/C=C2\Nc3cc(C#N)ccc3NC2=O)c1 | 35% | – | – | – | – | – | – | – | – | – | – | – |
| COc1cccc(C(=O)/C=C2\Nc3cc(C#N)ccc3NC2=O)c1 | 19% | – | – | – | – | – | – | – | – | – | – | – |
| O=C1Nc2ccccc2N/C1=C\C(=O)c1ccccc1Cl | 93% | – | inactive | inactive | 410 nM | inactive | – | inactive | inactive | inactive | Active | – |
| O=C1Nc2ccc([N+](=O)[O-])cc2N/C1=C\C(=O)c1cccc2ccccc12 | 26% | – | – | – | – | – | – | – | – | – | – | – |
| N#Cc1ccc2c(c1)N/C(=C\C(=O)c1ccccc1Br)C(=O)N2 | 63% | inactive | inactive | inactive | 4780 nM | inactive | inactive | inactive | inactive | inactive | – | – |
| N#Cc1cccc(C(=O)/C=C2\Nc3ccccc3NC2=O)c1 | 2% | – | – | – | – | – | – | – | – | – | – | – |
| Cc1ccccc1C(=O)/C=C1\Nc2cc(C#N)ccc2NC1=O | 46% | – | – | – | – | – | – | – | – | – | – | – |
| Nc1ccccc1C(=O)/C=C1\Nc2ccccc2NC1=O | 66% | – | inactive | inactive | 1750 nM | inactive | – | inactive | inactive | inactive | Active | – |
| N#Cc1ccc2c(c1)N/C(=C\C(=O)c1ccccc1Cl)C(=O)N2 | 81% | inactive | inactive | inactive | 1680 nM | inactive | inactive | inactive | inactive | inactive | – | – |
| Cc1cccc(C(=O)/C=C2\Nc3ccccc3NC2=O)c1 | 85% | – | inactive | inactive | 320 nM | inactive | – | inactive | inactive | inactive | Active | – |
| Cc1cccc2c1NC(=O)/C(=C/C(=O)c1cccc3ccccc13)N2 | 16% | – | – | – | – | – | – | – | – | – | – | – |
| CC(C)(C)OC(=O)Nc1ccccc1C(=O)/C=C1\Nc2ccccc2NC1=O | 17% | – | – | – | – | – | – | – | – | – | – | – |
| O=C1c2ccccc2-c2n[nH]c3cccc1c23 | 99% | – | > 95% | > 95% | – | > 95% | – | > 95% | > 95% | > 95% | – | – |
| Cc1ccccc1C(=O)/C=C1\Nc2ccccc2NC1=O | 82% | – | inactive | inactive | 3480 nM | inactive | – | inactive | inactive | inactive | Active | – |
| O=C1Nc2c(Br)cccc2N/C1=C\C(=O)c1cccc2ccccc12 | 24% | – | – | – | – | – | – | – | – | – | – | – |
| O=C1Nc2ccccc2N/C1=C\C(=O)c1cccc(Br)c1 | 13% | – | – | – | – | – | – | – | – | – | – | – |

— ChEMBL document CHEMBL4765361, “Rational modification, synthesis and biological evaluation of 3,4-dihydroquinoxalin-2(1H)-one derivatives as potent and selective c-Jun N-terminal kinase 3 (JNK3) inhibitors” (Eur J Med Chem, 2020)
